The record followed here is ChEMBL document CHEMBL4823316, “Synthesis and evaluation of squaramide and thiosquaramide inhibitors of the DNA repair enzyme SNM1A” (Bioorg Med Chem, 2021).

Assay [1] concerns the target T1, DNA cross-link repair 1A protein (Homo sapiens) (UniProt Q6PJP8).
T1 sequence (whole entry): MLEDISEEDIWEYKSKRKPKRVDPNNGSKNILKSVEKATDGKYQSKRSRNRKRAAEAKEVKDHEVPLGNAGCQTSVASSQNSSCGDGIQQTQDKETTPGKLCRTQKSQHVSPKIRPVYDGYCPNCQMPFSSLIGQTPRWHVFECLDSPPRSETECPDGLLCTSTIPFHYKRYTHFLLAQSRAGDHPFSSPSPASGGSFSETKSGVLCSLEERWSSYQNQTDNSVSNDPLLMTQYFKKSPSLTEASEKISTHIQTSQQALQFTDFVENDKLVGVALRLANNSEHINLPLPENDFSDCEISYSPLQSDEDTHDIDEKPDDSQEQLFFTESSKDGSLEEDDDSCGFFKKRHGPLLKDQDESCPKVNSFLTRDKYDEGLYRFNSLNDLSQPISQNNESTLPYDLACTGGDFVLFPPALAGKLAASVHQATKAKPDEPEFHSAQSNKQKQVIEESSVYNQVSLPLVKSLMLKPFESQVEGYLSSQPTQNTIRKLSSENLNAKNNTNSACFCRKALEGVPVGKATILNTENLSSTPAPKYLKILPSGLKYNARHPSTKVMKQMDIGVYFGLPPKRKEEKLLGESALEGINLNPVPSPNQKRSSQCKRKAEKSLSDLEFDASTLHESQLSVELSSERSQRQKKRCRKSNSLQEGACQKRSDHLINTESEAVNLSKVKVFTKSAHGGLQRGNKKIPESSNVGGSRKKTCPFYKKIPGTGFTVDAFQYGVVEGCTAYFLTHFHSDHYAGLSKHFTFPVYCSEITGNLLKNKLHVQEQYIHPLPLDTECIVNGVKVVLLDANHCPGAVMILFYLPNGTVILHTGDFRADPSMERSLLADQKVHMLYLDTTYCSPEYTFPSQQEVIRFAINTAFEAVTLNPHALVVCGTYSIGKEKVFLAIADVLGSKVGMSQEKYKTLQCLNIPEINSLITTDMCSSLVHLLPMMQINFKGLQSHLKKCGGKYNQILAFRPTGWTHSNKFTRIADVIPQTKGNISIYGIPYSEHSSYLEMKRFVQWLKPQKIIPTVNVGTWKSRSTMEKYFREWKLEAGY
As to the kind of experiment: Inhibition of SNM1A (unknown origin) assessed as reduction in oligonucleotide digestion at 1 mM using 21mer fluorescent oligonucleotide as substrate preincubated for 5 mins followed by substrate addition and measured after 1 hr by PAGE analysis. As to conditions: time 65.0 min.

Assay [2] in a line: Metal chelating activity assessed as Zn2+-compound complex formation by measuring equilibrium constant measured at 2:1 compound to metal ion ratio by UV-Vis titration based analysis. In short, it runs like this: (§1)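 Compounds in MeCN titrated with Zn(ClO₄)₂ and followed by UV–Vis. Binding constants for 1:1, 1:2 and 2:1 ligand–metal species were derived by global non-linear regression, comparing two- and three-species models. Described as qualitative.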

The nature of assay [3]: Metal chelating activity assessed as Zn2+-compound complex formation by measuring equilibrium constant measured at 1:1 compound to metal ion ratio by UV-Vis titration based analysis. The gist of the method:
as §1

The target of assay [4] is T2, DNA cross-link repair 1A protein (Homo sapiens, UniProt Q6PJP8).
T2 sequence (Q6PJP8 whole entry): T1 sequence (whole entry)
As to the kind of experiment: Inhibition of SNM1A (unknown origin) by real time fluorescence assay. In short, it runs like this: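 Real-time fluorescence assay of SNM1A exonuclease activity used to derive IC₅₀ from a concentration series. Unmodified thymidine run as control. Error bars from 6 independent repeats.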

A short description of assay [5]: Metal chelating activity assessed as Zn2+-compound complex formation by measuring equilibrium constant measured at 1:2 compound to metal ion ratio by UV-Vis titration based analysis. The gist of the method: as §1
The target in assay [6] is T1, DNA cross-link repair 1A protein (Homo sapiens). As to the kind of experiment: Inhibition of SNM1A (unknown origin) assessed as reduction in oligonucleotide digestion at 333 uM using 21mer fluorescent oligonucleotide as substrate preincubated for 5 mins followed by substrate addition and measured after 1 hr by PAGE analysis. As to conditions: time 65.0 min.

Structures are written as SMILES. Active and inactive are the calls of the source. The calls are words filed in the database; no cut-off is given here.

For the compound `CCN(CC)c1c(N[C@H]2C[C@H](n3cc(C)c(=O)[nH]c3=O)O[C@@H]2CO)c(=S)c1=S`, in assay [1], the inhibition result is “Active”.

For the compound `Cc1cn([C@H]2C[C@H](O)[C@@H](CNc3c(Nc4ccccc4O)c(=O)c3=O)O2)c(=O)[nH]c1=O`, the inhibition result in assay [1] was “inactive”. Same read-out and setting: the value for `CCOc1c(NC[C@H]2O[C@@H](n3cc(C)c(=O)[nH]c3=O)C[C@@H]2O)c(=O)c1=O` was “inactive”; that for `Cc1cn([C@H]2C[C@H](O)[C@@H](CNc3c(NCCO)c(=O)c3=O)O2)c(=O)[nH]c1=O` was “inactive”. Regarding `Cc1cn([C@H]2C[C@H](Nc3c(O)c(=O)c3=O)[C@@H](CO)O2)c(=O)[nH]c1=O`, the Kb in assay [2] was 3.2 10^6/M; in assay [3], 4 10^4/M. As for `CCN(CC)c1c(NC[C@H]2O[C@@H](n3cc(C)c(=O)[nH]c3=O)C[C@@H]2O)c(=O)c1=O`, the inhibition result in assay [1] was “inactive”.

For `Cc1cn([C@H]2C[C@H](O)[C@H](CNc3c(N[C@H]4C[C@H](n5cc(C)c(=O)[nH]c5=O)O[C@@H]4CO)c(=S)c3=S)O2)c(=O)[nH]c1=O`, in assay [1], the inhibition entry was “Active”.

On to `Cc1cn([C@H]2C[C@H](O)[C@@H](CNc3c(O)c(=O)c3=O)O2)c(=O)[nH]c1=O`, for which the inhibition result in assay [1] is “inactive”. `Cc1cn([C@H]2C[C@H](O)[C@@H](CO)O2)c(=O)[nH]c1=O` [DOXRIBTIMINE]: in assay [1], the inhibition entry was “inactive”. Besides, the IC50 entry in assay [4] was “Not Active”.

Turning to `Cc1cn([C@H]2C[C@H](Nc3c(N(C)O)c(=O)c3=O)[C@@H](CO)O2)c(=O)[nH]c1=O`, the inhibition result in assay [1] and in assay [6] was “Active” in each case. For the same compound, the Kb in assay [5] is 6.6 10^1/M; in assay [3], 3 10^4/M.

On to `CCN(CC)c1c(NC[C@H]2O[C@@H](n3cc(C)c(=O)[nH]c3=O)C[C@@H]2O)c(=S)c1=S`, for which the Kb in assay [5] is 1.7 10^2/M; in assay [2], 1.2 10^6/M; in assay [3], 6.8 10^5/M. For the compound `CN(O)c1c(N[C@H]2[C@@H](O)[C@H](n3ccc(=O)[nH]c3=O)O[C@@H]2CO)c(=O)c1=O`, the inhibition entry in assay [1] was “Active”.
